Reference: ChEMBL document CHEMBL1157962, “Antifungal azaphilones from the fungus Chaetomium cupreum CC3003” (J Nat Prod, 2006)
In brackets after ≈: the same amount, converted by molar mass. Activity calls are given as the source filed them. The rule behind the calls is not given here.

Assays:
NCI-H178 = test: Cytotoxicity against human […] cells; assay type: functional, cell-based
Candida albicans = test: Antifungal activity against Candida albicans by XTT formazan assay; assay type: functional, organism-based
Outline: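 Clinical isolate of Candida albicans tested by a modified soluble formazan (XTT) method. Viable cells read as XTT formazan absorbance at 450 nm. IC50 taken in μg/mL.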

KB = test: Cytotoxicity against human KB cells; assay type: functional, cell-based
BC1 = test: Cytotoxicity against human BC1 cells; assay type: functional, cell-based

SMILES	Activity (NCI-H178)	IC50 (Candida albicans)	Activity (KB)	Activity (BC1)
CC[C@H](C)/C=C(C)/C=C/C1=CC2=CC3=C(C(C)=O)C(=O)O[C@@]3(C)C(=O)C2=CO1	inactive	24.3 µg/mL (≈ 63.9 µM)	inactive	inactive
CC[C@H](C)/C=C(C)/C=C/C1=CC2=CC3=C(C(C)=O)C(=O)O[C@@]3(C)[C@H](O)C2=CO1 [ROTIORINOL A]	inactive	10.5 µg/mL (≈ 27.5 µM)	inactive	inactive
CC(=O)C1=C2C=C3C=C(/C=C/C(C)=C/[C@@H](C)CCO)OC=C3[C@@H](O)[C@]2(C)OC1=O [ROTIORINOL C]	inactive	16.7 µg/mL (≈ 41.9 µM)	inactive	inactive
CC[C@H](C)/C=C(C)/C=C/C1=CC2=C(Cl)C(=O)[C@@]3(C)OC(=O)C(C(C)=O)=C3C2=CO1 [RUBROROTIORIN]	inactive	0.6 µg/mL (≈ 1.45 µM)	inactive	inactive
